# Hsp70 act = Hsp70 transcriptional activators, primary screen, cell-based, HeLa, Hsp70 promoter luciferase, luminescence, 10 µM | HeLa Hsp70 promoter luciferase reporter; scaled: vehicle 0, proteasome-inhibitor control 100% | activation, % at 10 µM | 0.04% of 200,000 active | AID 1203, 2008;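 active means activation above the mean across all tested compounds plus 3 SD, cutoff set per campaign, cut at about 5.5% in these data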;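 further: 100% = MG132 at 30 µM as the positive control and 0% = DMSO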
# HSF1 activator = HSF-1 activators, primary screen, NIH3T3-HGL cells, MG132 stress, luminescence, single point; NIH3T3-HGL HSF-1 luciferase reporter, 8 h; 100% = twice DMSO control signal; activation, % at 9 µM; 1.7% of 300,000 active;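 active means mean replicate activation of at least 50% with a set share of replicates each reaching 50%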;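 further: 0% = median of the neutral control wells and 100% = twice that signal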
# HKDC1 inh = HKDC1 hexokinase inhibitors, primary screen, biochemical, fluorescence, uHTS; Q2TB90; recombinant HKDC1, G6PDH/diaphorase resazurin coupled fluorescence; inhibition, % at 20 µM; 0.16% of 340,000 active;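 active means inhibition above about 35% when tested at 20 µM, limit read from the data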;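 further: plate controls were DMSO wells with enzyme for no effect and DMSO wells lacking enzyme for full effect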
#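 System: Recombinant HKDC1 hexokinase | Amount: HKDC1 at 5 µg/mL | Reagent: Glucose with 1 mM ATP | Doses: Single 20 µM dose | Incubation: Reaction time 90 min, room temperature, protected from light | Signal: Coupled resazurin fluorescence, excitation 525 nm, emission 613 nm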
# HSF1 inhib = HSF1 inhibitors in luciferase reporter cells, primary screen, cell-based, NIH3T3, luminescence; 0.77% of 300,000 active; NIH3T3-HGL HSE-luciferase, MG132-induced, luminescence 8 h; active compounds read low; activity change, negative = inhibition, % at 7.5 µM (by protocol); AID 2098, 2009;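 active means more than half of replicate wells show activity change below -50%, luminescence cut by over half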;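 further: luciferase reports HSF-1 transcriptional activity via heat shock element; 0% = median of DMSO wells and -100% = zero luminescence signal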
# TbHK1 inh = Trypanosoma brucei hexokinase 1 inhibitors, primary screen, biochemical, G6PDH-coupled NADH absorbance, MLSCN library. recombinant TbHK1, G6PDH-coupled NADH A340. inhibition, % at 10 µM. 0.11% of 220,000 active;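 active means inhibition of 50% or more in the single-dose primary screen; inactive means inhibition below 50%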
# HSP90 refold inh = HSP90 inhibitors, primary screen, cell lysate, luminescence; 0.91% of 290,000 active; Heat shock protein HSP 90 (rabbit reticulocyte lysate; luciferase refolding); inhibition, % at 5.6 µM; Rabbit reticulocyte lysate, luciferase refolding luminescence, 3 h;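 active means inhibition above the screen-wide mean plus 3 SD, computed separately per campaign, cut at about 16% in these data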;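 further: 0% = DMSO wells and 100% = 60 µM geldanamycin wells; inhibitors lower the luminescence because luciferase stays unfolded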
# HSP90 inh confirm = HSP90 inhibitors, confirmation, cell lysate, luminescence. AID 1846, 2009. 64% of 2,300 active. inhibition, % at 5.9 µM. rabbit reticulocyte lysate, luciferase refolding luminescence, 3 h. shares compounds with HSP90 refold inh; in the data active means inhibition above about 18%;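 further: 0% = vehicle wells and 100% = reference inhibitor wells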
# FLuc counter = firefly luciferase inhibitors, HSP90 counter-screen, confirmation, artefact control for HSP90 inhibitor project, biochemical, luminescence, triplicate; shares compounds with HSP90 refold inh; purified native firefly luciferase; inhibition, % at 5.9 µM; 48% of 2,300 active;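 active means inhibition above the mean inhibition of all tested sample wells plus 3 SD, cut at about 10% in these data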;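 further: 0% = DMSO with luciferase and 100% = wells lacking luciferase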
# Target sequence (P08659 whole entry, looked up): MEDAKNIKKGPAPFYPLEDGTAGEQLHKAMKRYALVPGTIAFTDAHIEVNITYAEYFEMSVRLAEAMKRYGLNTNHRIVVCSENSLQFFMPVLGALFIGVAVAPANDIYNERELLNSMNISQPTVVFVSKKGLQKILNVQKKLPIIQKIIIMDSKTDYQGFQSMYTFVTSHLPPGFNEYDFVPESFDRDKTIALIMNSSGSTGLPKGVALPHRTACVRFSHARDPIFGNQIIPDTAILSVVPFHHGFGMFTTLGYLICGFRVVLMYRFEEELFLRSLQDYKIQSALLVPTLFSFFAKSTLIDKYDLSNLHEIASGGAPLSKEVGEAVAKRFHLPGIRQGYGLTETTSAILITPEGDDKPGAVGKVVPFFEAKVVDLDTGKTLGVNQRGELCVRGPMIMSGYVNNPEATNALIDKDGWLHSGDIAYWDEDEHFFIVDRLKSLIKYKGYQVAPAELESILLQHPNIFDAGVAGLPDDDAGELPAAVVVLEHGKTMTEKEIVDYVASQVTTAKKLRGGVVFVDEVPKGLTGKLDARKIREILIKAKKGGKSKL
# Starred values were filed as active, the others as inactive; x = not tested or not shown. The list is not random: actives were taken first. Their share in the collection is about 3.1%.
SMILES,Hsp70 act,HSF1 activator,HKDC1 inh,HSF1 inhib,TbHK1 inh,HSP90 refold inh,HSP90 inh confirm,FLuc counter
COc1ccc(-c2csc(NC(=S)NC(=O)/C=C/c3ccc(C(C)C)cc3)n2)cc1OC,x,-39.1,1.4,-26.8,x,18.9*,13.1,0.4
O=[N+]([O-])c1ccc(S(=O)(=O)Nc2ccc3c(c2)OCCO3)cc1,x,-28.7,-2.8,-14.3,x,27.1*,4.6,-3.2
CCCOc1ccc2cc(-c3ccccn3)c(=O)oc2c1,-0.6,-42.0,-4.1,-34.1,-20.8,36.0*,85.0*,79.6*
CCN(C(=O)COC(=O)C1CCC(C(C)(C)C)CC1)c1c(N)n(Cc2ccccc2)c(=O)[nH]c1=O (configuration not stated),x,x,-10.6,x,x,x,x,x
CN(C)S(=O)(=O)c1cccc(NC(=O)CSc2cccc3cccnc23)c1,x,35.3,-8.2,27.5,x,5.9,x,x
C=C1CCC(OC(C)=O)C2(C)CCC3C(C)C(=O)OC3C12O (configuration not stated),x,10.8,-3.4,8.4,x,-1.6,x,x
O=c1oc2cc(OCc3c(F)cccc3Cl)ccc2cc1-c1ccccn1,-0.4,42.3,-12.2,15.2,-5.4,-1.0,x,x
Cn1cccc1C(NC(=O)c1ccccc1)C(Cl)(Cl)Cl (configuration not stated),x,6.0,-1.1,-4.3,x,2.8,x,x
COc1cc(/C=N/Nc2nc3ccccc3s2)cc([N+](=O)[O-])c1O,x,5.6,3.5,17.6,-92.3,29.1*,-11.3,-29.6
CCc1nnc(N/N=C/c2ccc(N3CCC(C)CC3)c([N+](=O)[O-])c2)n1N,-0.1,-42.3,5.5,-20.8,-25.4,21.1*,-2.4,-1.3
COc1cc(C(=O)Nc2ccncc2)cc(OC)c1OC,0.1,-5.3,-13.6,-4.3,-0.4,4.4,x,x
CCOc1ccc(OCc2ccc(C(=O)N3CCc4ccccc4C3)o2)cc1,-0.1,14.9,-3.1,7.8,5.8,24.3*,32.6*,-18.2
N#CCc1ccc(NC(=O)CSc2nnc(C3CC3)n2C2CC2)cc1,x,x,-7.9,x,x,x,x,x
COc1cccc2c1C(=O)c1c(O)c3c(c(O)c1C2=O)CC(O)(C(=O)CO)CC3OC1CC(N(C)C)C(O)C(C)O1 (configuration not stated),x,x,12.1,x,x,x,x,x
CCOc1cc(/C=C2/C(=O)N(c3ccccc3)N=C2C)ccc1OC(=O)c1ccco1,-0.3,29.8,13.9,9.2,-4.9,27.0*,-8.4,4.5
Cc1cccc(OCC(=O)Nc2nccs2)c1C,x,56.2*,5.3,28.2,x,27.0*,29.3*,13.5*
COc1ccc(-n2cc(C(=O)c3ccccc3O)cn2)cc1,-0.3,-53.3,2.4,-51.5*,-7.1,34.2*,52.3*,39.9*
COc1ccc(-c2csc(Nc3ccc(S(N)(=O)=O)cc3)n2)cc1OC,-0.3,18.4,-24.9,0.8,-13.2,23.3*,-6.7,-6.4
CC(C)n1nc(C(=O)Nc2cccc(S(=O)(=O)N3CCCCC3)c2)c2ccccc2c1=O,x,x,-4.4,x,x,x,x,x
CC(Sc1nncn1C)C(=O)Nc1ccc2ccccc2c1 (configuration not stated),x,x,-4.2,x,x,x,x,x
CC(C)(C)C(=O)Nc1ccc(NC(=O)c2ccco2)nc1,x,-91.5,-5.9,-90.9*,x,91.4*,88.8*,83.7*
COc1ccc(C(=O)COC(=O)c2cccc(-n3cnnn3)c2)c(OC)c1,x,26.4,-0.6,9.6,x,x,x,x
O=C(O)c1ccc(Cn2cc(/C=C\[N+](=O)[O-])c3ccccc32)o1,x,-21.3,0.9,-0.5,x,43.4*,3.7,-5.4
O=C(COC(=O)c1cncc(Br)c1)NCc1ccc(Cl)cc1,x,-22.1,-3.4,-17.2,9.9,1.9,x,x
CC(C)c1cc(C(N)=O)c(NC(=O)c2cccc(COc3ccc(Cl)cc3)c2)s1,-0.6,-18.0,-3.3,-9.1,-22.9,49.0*,71.3*,68.6*
SMILES,Hsp70 act,HSF1 activator,HKDC1 inh,HSF1 inhib,TbHK1 inh,HSP90 refold inh,HSP90 inh confirm,FLuc counter
COc1ccc(-c2cc3nc4n(c(=O)c3s2)CCC4)cc1,-0.5,13.8,0.0,-5.5,-31.2,29.8*,80.2*,67.7*
O=C(O)C1=C(C(=O)O)C2C=CC1C2,x,x,-5.1,x,x,x,x,x
Cc1cc(-c2csc(NC(=O)c3cc4ccccc4o3)n2)c(C)n1C,0.0,-16.4,9.9,2.1,-13.7,41.3*,34.0*,-14.0
COc1ccccc1NC(=O)C(=O)c1cn(CC(=O)N2CCOCC2)c2ccccc12,x,15.6,-0.5,10.8,x,21.3*,-1.2,-22.6
COc1cccc(NC(=O)CN(C)S(=O)(=O)c2ccc3[nH]c(=O)oc3c2)c1,x,3.0,-0.6,-5.0,x,-0.7,x,x
Cc1cc(N)nc(=O)n1C1CC(O)C(CO)O1 (configuration not stated),x,7.1,2.9,7.1,x,x,x,x
CC(C)(C)c1ccc(C(=O)COC(=O)CN2C(=O)NC3(CCCC3)C2=O)cc1,x,6.5,-4.2,-5.1,x,3.3,x,x
COc1ccc(N=Nc2ccc(N)nc2N)cc1,x,40.2,0.3,5.6,-15.7,3.5,x,x
CCOC(=O)N1CCN(C(=O)COC(=O)C2CCN(S(=O)(=O)c3c(Cl)cccc3Cl)CC2)CC1,x,0.4,-3.5,-1.6,x,x,x,x
OCC[C@@H]1C[C@H](O)[C@@H](O)[C@@]2(OCCc3ccccc32)O1,x,1.7,-5.6,-3.5,x,-1.9,x,x
O=c1c2c(nc3cc(-c4ccc(F)cc4)[nH]n13)CCCC2,-0.3,-6.9,1.7,3.5,4.5,18.4*,43.5*,28.8*
CCOc1ccc(N=C(NN)c2ccc3ccccc3n2)cc1,-0.2,-83.6,6.5,-81.6*,-1.6,27.9*,12.4,-4.1
Cc1cccc(NC(=O)CSc2nnc(Cn3nnc(-c4ccccc4)n3)n2-c2ccccc2)c1,-0.6,8.4,-11.4,13.2,-1.4,21.1*,5.1,-9.6
CN(C)c1ccc(/C=C(\Cl)c2nc3ccccc3s2)cc1,-0.4,x,0.6,x,-10.7,49.1*,71.1*,71.5*
